The target in test [1] is GABA-A receptor; anion channel. The experiment in a line: Displacement of [3H]flunitrazepam (FNZ) from GABA-A benzodiazepine receptor in rat forebrain. (In general: Loss of bound radioactivity is the signal in a displacement assay; it reports binding, not function.)
Test [2] deals with Rattus norvegicus. The experiment in a line: Compound tested for its effect on Nonconflict (VI) operant responding of rats at a dose of 30.0 mg/Kg administered perorally. The test is classed as functional. In outline:
(§1)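 Cook-Davidson conflict procedure in rats given oral doses. Rats lever-press for milk reward with shock (conflict, FR) and without shock (nonconflict, VI). Value is % change in response rate, with significance set at P < 0.05. The minimally effective oral dose is taken as the dose raising conflict responding or lowering VI responding.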

The test system of test [3] is Rattus norvegicus. The experiment in a line: Compound tested for its effect on conflict (FR) operant responding of rats at a dose of 30.0 mg/Kg administered perorally. The class given is functional. The essentials:
as §1

The species entered for test [4] is Rattus norvegicus. The experiment in a line: Anxiolytic response measured by antagonism of pentylenetetrazole discriminative stimuli in rats. The test is classed as functional. In outline: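 Rats trained to discriminate a subconvulsant dose of pentylenetetrazole (PTZ) from vehicle. Test compound given 30 min before the PTZ dose. Antagonism of the PTZ stimulus is scored as the anxiolytic response. ED50 values by probit analysis, with 95% confidence limits.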

Test [5] concerns Rattus norvegicus. The test can be described thus: Compound tested for its effect on Nonconflict (VI) operant responding of rats at a dose of 10.0 mg/Kg administered perorally. The class given is functional. In outline: as §1
The test system of test [6] is Rattus norvegicus. The experiment in a line: Minimal effective oral dose to cause VI response decrement in rats. The test is classed as functional. The essentials: as §1
Test [7] deals with GABA-A receptor; anion channel (Rattus norvegicus) (UniProt O09028+P15431+P18506+P18508+P19969+P20236+P23574+P23576+P28471+P28473+P30191+P62813+P63079+P63138+Q91ZM7+Q9ES14). The experiment in a line: GABA ratio measured by the IC50 in the absence of GABA compared to the IC50 in the presence of GABA in rats. In outline:
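Modified [3H]flunitrazepam binding in rat forebrain, with IC50 measured with and without GABA. Ratio = IC50 without GABA divided by IC50 with GABA.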

Test [8] deals with Rattus norvegicus. The experiment in a line: Anxiolytic response at 10 mg/Kg measured by antagonism of pentylenetetrazole discriminative stimuli in rats. The class given is functional.
In test [9] the test system is Rattus norvegicus. The experiment in a line: Compound tested for its effect on conflict (FR) operant responding of rats at a dose of 30.0 mg/Kg administered perorally. The class given is functional. The essentials: as §1
The test system of test [10] is Rattus norvegicus. The experiment in a line: Minimal effective oral dose to cause increase in conflict response in rats after po administration. The test is classed as functional. In outline:
as §1

For test [11], the system named is Rattus norvegicus. The experiment in a line: Compound tested for its effect on Nonconflict (VI) operant responding of rats at a dose of 3.0 mg/Kg administered perorally. The test is classed as functional. The essentials:
as §1

The subject of test [12] is Rattus norvegicus. The test can be described thus: Compound tested for its effect on conflict (FR) operant responding of rats at a dose of 10.0 mg/Kg administered perorally. The class given is functional. In outline: as §1
The test system of test [13] is Rattus norvegicus. The test can be described thus: Compound tested for its effect on conflict (FR) operant responding of rats at a dose of 3.0 mg/Kg administered perorally. The class given is functional. In outline: as §1
In test [14] the test system is Rattus norvegicus. The test can be described thus: Interaction with ethanol in Rotarod performance at a dose of 0 mg/Kg in rats. The test is classed as functional. The essentials: (§2)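 Rotorod test of ethanol interaction in male Wistar (Crl:(WI)BR) rats, 130–160 g. Vehicle or test compound (0, 1, 3, 10 mg/kg) given orally 30 min before ethanol. Graded ethanol doses given ip 30 min before rotorod testing. Ethanol ED50 reported with confidence limits, P < 0.05.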
On the technique in general: In the rotarod test animals must keep their balance on a rotating rod.

In test [15] the test system is Rattus norvegicus. The experiment in a line: Interaction with ethanol in Rotarod performance at a dose of 1 mg/Kg in rats. The test is classed as functional. In outline:
as §2

Test [16] relates to Rattus norvegicus. The experiment in a line: Interaction with ethanol in Rotarod performance at a dose of 3 mg/Kg in rats. The class given is functional. In outline:
as §2

In test [17] the test system is Rattus norvegicus. The experiment in a line: Compound tested for its effect on Nonconflict (VI) operant responding of rats at a dose of 1.0 mg/Kg administered perorally. The class given is functional. The essentials: as §1
Test [18] relates to Rattus norvegicus. The experiment in a line: Minimal effective oral dose to cause ethanol interaction in rats. The test is classed as functional. In outline: as §2
For test [19], the system named is Rattus norvegicus. The experiment in a line: Interaction with ethanol in Rotarod performance at a dose of 10 mg/Kg in rats. The test is classed as functional. The essentials: as §2
Test [20] relates to Rattus norvegicus. The experiment in a line: Compound tested for its effect on conflict (FR) operant responding of rats at a dose of 1.0 mg/Kg administered perorally. The class given is functional. The essentials: as §1
The test system of test [21] is Rattus norvegicus. The test can be described thus: Compound tested for its effect on Nonconflict(VI) operant responding of rats at a dose of 1.0 mg/kg administered perorally. The test is classed as functional. The note with it: route oral. In outline:
as §1

For test [22], the system named is Rattus norvegicus. The test can be described thus: Compound tested for its effect on Nonconflict(VI) operant responding of rats at a dose of 10.0 mg/kg administered perorally. The test is classed as functional. Conditions: route oral. In outline:
as §1

Test [23] deals with Rattus norvegicus. The test can be described thus: Compound tested for its effect on Nonconflict(VI) operant responding of rats at a dose of 3.0 mg/kg administered perorally. The test is classed as functional. The note with it: route oral. In outline: as §1
Test [24] relates to Rattus norvegicus. The experiment in a line: Compound tested for its effect on Nonconflict(VI) operant responding of rats at a dose of 30.0 mg/kg administered perorally. The note with it: route oral. The class given is functional. The essentials: as §1
The test system of test [25] is Rattus norvegicus. The test can be described thus: Compound tested for its effect on conflict(FR) operant responding of rats at a dose of 1.0 mg/kg administered perorally. The class given is functional. The note with it: route oral. In outline:
as §1

Test [26] deals with Rattus norvegicus. The experiment in a line: Compound tested for its effect on conflict(FR) operant responding of rats at a dose of 10.0 mg/kg administered perorally. The test is classed as functional. The note with it: route oral. In outline: as §1
The subject of test [27] is Rattus norvegicus. The test can be described thus: Compound tested for its effect on conflict(FR) operant responding of rats at a dose of 3.0 mg/kg administered perorally. The test is classed as functional. Conditions: route oral. The essentials: as §1
In test [28] the test system is Rattus norvegicus. The test can be described thus: Compound tested for its effect on conflict(FR) operant responding of rats at a dose of 30.0 mg/kg administered perorally. The note with it: route oral. The class given is functional. The essentials: as §1
Test [29] concerns Rattus norvegicus. The experiment in a line: Anxiolytic response at 30 mg/Kg measured by antagonism of pentylenetetrazole discriminative stimuli in rats. The class given is functional.
The target in test [30] is GABA-A receptor; anion channel. The test can be described thus: Displacement of [3H]flunitrazepam from GABA-A Benzodiazepine receptors in rat forebrain.

Where “and” joins values, the source holds several entries; their conditions need not be identical. Equal entries are not always repeated.

As a reminder, the IC50 is the point on the concentration scale where inhibition reaches its midpoint. As a reminder, the ED50 is the dose at which the effect has come halfway, by size or by number of responders. Lower therefore signals greater potency. In the case of `Oc1nc2c(c3nc(-c4ccc(Cl)cc4)nn13)CN(Cc1ccccc1)CC2`, in [1], the IC50 was 22.4 nM. The “Change in response rate” value was -45% in the test with Rattus norvegicus [2]; 104% and 188% in the test on Rattus norvegicus [3]; 4% in the test on Rattus norvegicus [5]. This compound yielded an ED50 in the test listed under Rattus norvegicus [4] of 6.43 mg/kg. The compound further displayed an MED with Rattus norvegicus [6] of 30 mg/kg. In addition, the GABA ratio in test [7] was 2.45.

Usually inhibition in vivo stands for the relative decrease from the control value, in per cent. A low value points to a weak effect. As for `Oc1nc2c(c3nc(-c4ccccc4F)nn13)CN(Cc1ccccn1)CC2`, the IC50 in test [1] is 0.64 nM. Moreover, the GABA ratio in [7] was 1.65. The compound also gave an inhibition in vivo at 10 mg/kg in the test on Rattus norvegicus [8] of 50%.

`Oc1nc2c(c3nc(-c4ccccc4F)nn13)CCCC2` came in with an IC50 in [1] of 1.7 nM. Also, the “Change in response rate” value came to 1% in the test on Rattus norvegicus [2] and 132% in the test with Rattus norvegicus [9]. The compound also had an ED50 in the test filed under Rattus norvegicus [4] of 2.4 mg/kg. The compound also showed an MED in the test with Rattus norvegicus [10] of 30 mg/kg.

For the compound `Oc1nc2c(c3nc(-c4ccccc4F)nn13)CCCCC2`, the IC50 in test [1] came to 7.2 nM. The “Change in response rate” value in the test on Rattus norvegicus [11] worked out at 11%; with Rattus norvegicus [2], 49%; in the test with Rattus norvegicus [12], 232%; with Rattus norvegicus [13] it was 79%; in the test with Rattus norvegicus [3] it was 236%; in the test on Rattus norvegicus [5] it was 53%. Further, in the test filed under Rattus norvegicus [4], it took a dose of 4.4 mg/kg to reach the 50% effect level (ED50). Further, the MED in the test on Rattus norvegicus [6] and in the test on Rattus norvegicus [10] was 10 mg/kg each time.

`Oc1nc2c(c3nc(-c4ccccc4)nn13)CN(Cc1ccccc1)CC2` showed an IC50 in test [1] of 2.19 nM. Also, the ED50 with Rattus norvegicus [14] turned out to be 1320 mg/kg; in the test on Rattus norvegicus [15], 984 mg/kg; in the test with Rattus norvegicus [16], 832 mg/kg; in the test listed under Rattus norvegicus [4], 2.6 mg/kg; in the test with Rattus norvegicus [19], 563 mg/kg. The “Change in response rate” value in the test on Rattus norvegicus [11] is listed as -4%; in the test on Rattus norvegicus [12] it was 367%; with Rattus norvegicus [13], 167%; with Rattus norvegicus [17], 0%; with Rattus norvegicus [5], 12%; with Rattus norvegicus [20], 35%. The MED was 1 mg/kg in the test on Rattus norvegicus [18] and 3 mg/kg with Rattus norvegicus [10]. For the same compound, in test [7], the GABA ratio worked out at 1.4.

The compound `Oc1nc2c(c3nc(-c4ccccc4Cl)nn13)CN(Cc1ccccc1)CC2` registered an IC50 in test [1] of 1.7 nM. The “Change in response rate” value with Rattus norvegicus [11] is recorded as -40%; in the test with Rattus norvegicus [13], 58%; in the test with Rattus norvegicus [17], 1%; in the test on Rattus norvegicus [20], 18%. Moreover, the ED50 in the test filed under Rattus norvegicus [4] came out at 0.5 mg/kg. For the same compound, the MED in the test on Rattus norvegicus [6] and in the test with Rattus norvegicus [10] was 3 mg/kg each time. Besides, the GABA ratio in [7] worked out at 1.4.

Regarding `Oc1nc2c(c3nc(-c4ccccc4F)nn13)CN(Cc1ccccc1)CC2`, the IC50 in test [1] was 0.44 nM. The “Change in response rate” value is 0% in the test on Rattus norvegicus [21]; -44% with Rattus norvegicus [22]; -13% in the test on Rattus norvegicus [23]; -52% in the test with Rattus norvegicus [24]; 19% in the test on Rattus norvegicus [25]; 206% with Rattus norvegicus [26]. Moreover, the “Change in response rate” value is on record as 173% with Rattus norvegicus [27] and 282% with Rattus norvegicus [28]. Also, the 50% effect level in the test listed under Rattus norvegicus [4] (ED50) was put at a dose of 0.66 mg/kg. Further, the MED came out at 30 mg/kg with Rattus norvegicus [6] and 10 mg/kg in the test on Rattus norvegicus [10]. Further, the GABA ratio in test [7] is 1.06.

Take `COC(=O)CN1CCc2nc(O)n3nc(-c4ccccc4F)nc3c2C1`: the IC50 in test [1] was determined as 27 nM. Further, the inhibition in vivo at 30 mg/kg with Rattus norvegicus [29] worked out at 12%. Besides, the GABA ratio in test [7] is 1.06.

Regarding `O=C1C2C=Nc3ccccc3C2=NN1c1ccccc1` (configuration not stated) [CGS-8216], the IC50 in test [30] is 0.45 nM. The GABA ratio in [7] was 0.82.
